ChEMBL document CHEMBL1155099, “Natural products in parallel synthesis: triazole libraries of nonactic acid” (2008)
Active and inactive are the calls of the source.

Experiments:
Assay type in all cases: functional, organism-based
[1] = tested on: Pseudomonas aeruginosa; assay: Antibacterial activity against Pseudomonas aeruginosa at 1 mM by almar blue dye reduction assay
In short: (§1)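 Single-point primary screen at 1 mM using Alamar Blue dye reduction as the growth read-out.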

[2] = tested on: Bacillus subtilis; assay: Antibacterial activity against Bacillus subtilis at 1 mM by almar blue dye reduction assay; in short: as §1
[3] = tested on: Staphylococcus aureus; assay: Antibacterial activity against Staphylococcus aureus at 1 mM by almar blue dye reduction assay; in short: as §1
[4] = tested on: Cryptococcus neoformans; assay: Antifungal activity against Cryptococcus neoformans at 1 mM by almar blue dye reduction assay; in short: as §1
[5] = tested on: Candida albicans; assay: Antifungal activity against Candida albicans at 1 mM by almar blue dye reduction assay; in short: as §1
[6] = tested on: Saccharomyces cerevisiae; assay: Antifungal activity against Saccharomyces cerevisiae at 1 mM by almar blue dye reduction assay; in short: as §1
[7] = tested on: Escherichia coli; assay: Antibacterial activity against Escherichia coli at 1 mM by almar blue dye reduction assay; in short: as §1
[8] = tested on: Bacillus cereus; assay: Antibacterial activity against Bacillus cereus at 1 mM by almar blue dye reduction assay; in short: as §1
[9] = tested on: Bacillus anthracis; assay: Antibacterial activity against Bacillus anthracis at 1mM by almar blue dye reduction assay

Measured: Activity

CC(C)CC#Cc1cn([C@H](C)C[C@@H]2CC[C@H]([C@@H](C)C(=O)N(C)Cc3ccccc3)O2)nn1
inactive: all assays above

Cc1cccc(NC(=O)NCC#Cc2cn([C@H](C)CC3CCC([C@@H](C)C(=O)N4CCN(CC5CCCO5)CC4)O3)nn2)c1 (single isomer, unassigned)
inactive: all assays above

CCN(CC)C(=O)[C@H](C)C1CCC(C[C@@H](C)n2cc(C#CCOC(=O)OCc3ccccc3)nn2)O1 (single isomer, unassigned)
inactive: all assays above

C[C@H](C[C@@H]1CC[C@H]([C@@H](C)C(=O)N2CCCC2)O1)n1cc(C#Cc2ccc(-c3ccccc3)cc2)nn1
inactive: all assays above

CCOC(=O)C#Cc1cn([C@H](C)CC2CCC([C@@H](C)C(=O)N(CC)CC)O2)nn1 (single isomer, unassigned)
inactive: all assays above

CC(C)NC(=O)[C@H](C)[C@H]1CC[C@@H](C[C@@H](C)n2cc(C#CCOc3ccccc3)nn2)O1
inactive: all assays above

CCCCCC#Cc1cn([C@H](C)C[C@@H]2CC[C@H]([C@@H](C)C(=O)N3CCCC3)O2)nn1
inactive: all assays above

COc1ccc(OCC#Cc2cn([C@H](C)C[C@@H]3CC[C@H]([C@@H](C)C(=O)N(C)Cc4ccccc4)O3)nn2)cc1
inactive: all assays above

C[C@H](CC1CCC([C@@H](C)C(=O)N2CCCC2)O1)n1cc(C#CCOC(=O)OCc2ccccc2)nn1 (single isomer, unassigned)
inactive: all assays above

CCN(CC)C(=O)[C@H](C)[C@H]1CC[C@@H](C[C@@H](C)n2cc(C#CCOc3cccc(-c4ccccc4)c3)nn2)O1
inactive: all assays above

CC(C)NC(=O)[C@H](C)[C@H]1CC[C@@H](C[C@@H](C)n2cc(C#CC3=CCCCC3)nn2)O1
inactive: all assays above

C[C@H](C[C@@H]1CC[C@H]([C@@H](C)C(=O)N(C)Cc2ccccc2)O1)n1cc(C#Cc2ccc(Oc3ccccc3)cc2)nn1
inactive: all assays above

C[C@H](CC1CCC([C@@H](C)C(=O)N2CCCC2)O1)n1cc(C#CCCCC#N)nn1 (single isomer, unassigned)
inactive: all assays above

C[C@H](C[C@@H]1CC[C@H]([C@@H](C)C(=O)N2CCCC2)O1)n1cc(C#Cc2ccc(C(F)(F)F)cc2)nn1
inactive: all assays above

CCN(CC)C(=O)[C@H](C)[C@H]1CC[C@@H](C[C@@H](C)n2cc(C#CCOc3ccc(Br)cc3)nn2)O1
inactive: all assays above

C[C@H](C[C@@H]1CC[C@H]([C@@H](C)C(=O)N2CCCC2)O1)n1cc(C#CCc2ccccc2)nn1
inactive: all assays above

C[C@H](C[C@@H]1CC[C@H]([C@@H](C)C(=O)N(C)Cc2ccccc2)O1)n1cc(C#CCCCC#N)nn1
inactive: all assays above

COc1cccc(OCC#Cc2cn([C@H](C)C[C@@H]3CC[C@H]([C@@H](C)C(=O)N(C)Cc4ccccc4)O3)nn2)c1OC
inactive: all assays above
